Measurements as given in ChEMBL document CHEMBL1137684, “Examination of growth inhibitory properties of synthetic chalcones for which antibacterial activity was predicted” (2009).
Values after ≈ are worked out from the molar mass of the structure shown. Active and inactive are the calls of the source. No rule for the calls is given here.

Legend:
[1] = system: Escherichia coli; test: Antibacterial activity against Escherichia coli WF+; assay type: functional, organism-based
[2] = system: Staphylococcus aureus; test: Antibacterial activity against Staphylococcus aureus Rosenbach 209 after 48 hrs by agar well diffusion method; assay type: functional
In short: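 Agar-well diffusion on meat-peptone agar. Read-out was the diameter of the inhibition zone, with ≥15 mm taken as active. Pure solvent served as the control.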

[3] = system: Staphylococcus aureus; test: Antibacterial activity against Staphylococcus aureus Rosenbach 209 after 24 hrs by serial dilution method; assay type: functional; conditions: Rosenbach 209, 24 h
In short: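 Serial dilution of each chalcone in meat-peptone broth in tubes. Each tube was inoculated with bacterial suspension at 10⁵ cells/ml and incubated at 37 °C for 24 h. MIC was the lowest dilution with no visible growth compared with inoculated drug-free broth.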

Structure (SMILES) | MIC [3] [µg/mL] | Activity [1] | diameter of the inhibition zone (DIZ) [2] [mm]
O=C(/C=C/c1ccccc1O)c1ccccc1 | 62.5 (≈ 279 µM) | inactive | 22
N#Cc1ccc(/C=C/C(=O)c2ccc(Cl)cc2)cc1 | 250 (≈ 934 µM) | inactive | 21
CC(=O)Nc1ccc(/C=C/C(=O)c2ccccc2)cc1 | 500 (≈ 1880 µM) | inactive | 0
CN(C)c1ccc(/C=C/C(=O)c2ccc(Cl)cc2)cc1 | 500 (≈ 1750 µM) | inactive | 0
COc1ccc(/C=C/C(=O)c2ccc(Cl)cc2)cc1 | 500 (≈ 1830 µM) | inactive | 0
O=C(/C=C/c1ccc(O)cc1)c1ccc(Cl)cc1 | 125 (≈ 483 µM) | inactive | 31
COc1cc(/C=C/C(=O)c2ccc(Cl)cc2)ccc1O | 250 (≈ 866 µM) | inactive | 21
O=C(/C=C/c1cccc(O)c1)c1ccc(Cl)cc1 | 125 (≈ 483 µM) | inactive | 25
COc1cc(/C=C/C(=O)/C=C/c2cc(OC)c(OC)c(OC)c2)cc(OC)c1OC | 250 (≈ 603 µM) | inactive | 0
O=C(/C=C/C=C/c1ccccc1)c1ccccc1 | 500 (≈ 2130 µM) | inactive | 0
O=C(/C=C/c1ccc([N+](=O)[O-])cc1)c1ccc(Cl)cc1 | 250 (≈ 869 µM) | inactive | 17
O=C(/C=C/C=C/c1ccccc1)c1ccc(Cl)cc1 | 500 (≈ 1860 µM) | inactive | 0
O=C(/C=C/c1ccc([N+](=O)[O-])cc1)c1ccccc1 | 250 (≈ 987 µM) | inactive | 17
O=C(/C=C/C=C/c1ccccc1)/C=C/C=C/c1ccccc1 | 500 (≈ 1750 µM) | inactive | 0
O=C(/C=C/c1ccc(Cl)cc1)/C=C/c1ccc(Cl)cc1 | 250 (≈ 825 µM) | inactive | 0
N#Cc1ccc(/C=C/C(=O)c2ccccc2)cc1 | 500 (≈ 2140 µM) | inactive | 16
COc1ccc(/C=C/C(=O)c2ccc(Cl)cc2)cc1O | 62.5 (≈ 216 µM) | inactive | 0
O=C(/C=C/c1cc([N+](=O)[O-])ccc1O)c1ccc(Cl)cc1 | 500 (≈ 1650 µM) | inactive | 0
O=C(/C=C/c1ccccc1O)c1ccc(Cl)cc1 | 125 (≈ 483 µM) | inactive | 20
O=C(/C=C/c1ccc(O)c(O)c1)c1ccc(Cl)cc1 | 125 (≈ 455 µM) | inactive | 19
COc1cccc(/C=C/C(=O)c2ccc(Cl)cc2)c1O | 250 (≈ 866 µM) | inactive | 0
O=C(/C=C/c1ccc(Cl)cc1)c1ccc(Cl)cc1 [4',4-DICHLOROCHALCONE] | 500 (≈ 1800 µM) | inactive | 0
CC(=O)Nc1ccc(/C=C/C(=O)c2ccc(Cl)cc2)cc1 | 500 (≈ 1670 µM) | inactive | 0
Cc1ccc(/C=C/C(=O)c2ccc(Cl)cc2)cc1 | 500 (≈ 1950 µM) | inactive | 0

Second part, led by results:

MIC [3] [µg/mL] | Structure (SMILES) | Activity [1] | diameter of the inhibition zone (DIZ) [2] [mm]
500 (≈ 1450 µM) | COc1cc(/C=C/C(=O)c2cc(OC)c(OC)c(OC)c2)ccc1O | inactive | 0
500 (≈ 2100 µM) | COc1ccc(/C=C/C(=O)c2ccccc2)cc1 [4-METHOXY CHALCONE] | inactive | 0
125 (≈ 557 µM) | O=C(/C=C/c1ccc(O)cc1)c1ccccc1 [4-HYDROXYCHALCONE] | inactive | 19
500 (≈ 1450 µM) | COc1ccc(/C=C/C(=O)c2cc(OC)c(OC)c(OC)c2)cc1O | inactive | 0
500 (≈ 2060 µM) | O=C(/C=C/c1ccc(Cl)cc1)c1ccccc1 [4-CHLORO CHALCONE] | inactive | 0
500 (≈ 1590 µM) | COc1cc(C(=O)/C=C/c2cccc(O)c2)cc(OC)c1OC | inactive | 0
125 (≈ 520 µM) | O=C(/C=C/c1ccc(O)c(O)c1)c1ccccc1 | inactive | 21
500 (≈ 1520 µM) | COc1ccc(/C=C/C(=O)c2cc(OC)c(OC)c(OC)c2)cc1 | inactive | 0
125 (≈ 600 µM) | O=C(/C=C/c1ccccc1)c1ccccc1 [CHALCONE] | inactive | 29
125 (≈ 492 µM) | COc1cccc(/C=C/C(=O)c2ccccc2)c1O | inactive | 19
500 (≈ 1970 µM) | COc1cc(/C=C/C(=O)c2ccccc2)ccc1O | inactive | 0
500 (≈ 2060 µM) | O=C(/C=C/c1ccccc1)c1ccc(Cl)cc1 | inactive | 0
250 (≈ 983 µM) | COc1ccc(/C=C/C(=O)c2ccccc2)cc1O | inactive | 0
500 (≈ 2250 µM) | Cc1ccc(/C=C/C(=O)c2ccccc2)cc1 | inactive | 0
500 (≈ 1410 µM) | COc1cc(C(=O)/C=C/c2ccc(NC(C)=O)cc2)cc(OC)c1OC | inactive | 0
62.5 (≈ 182 µM) | COc1cc(C(=O)/C=C/c2ccc([N+](=O)[O-])cc2)cc(OC)c1OC | inactive | 0
500 (≈ 1540 µM) | COc1cc(C(=O)/C=C/C=C/c2ccccc2)cc(OC)c1OC | inactive | 19
250 (≈ 838 µM) | COc1cc(C(=O)/C=C/c2ccccc2)cc(OC)c1OC | inactive | 0
62.5 (≈ 188 µM) | COc1cc(C(=O)/C=C/c2ccc(Cl)cc2)cc(OC)c1OC | inactive | 0
62.5 (≈ 193 µM) | COc1cc(C(=O)/C=C/c2ccc(C#N)cc2)cc(OC)c1OC | inactive | 0
250 (≈ 1110 µM) | O=C(/C=C/c1cccc(O)c1)c1ccccc1 [3-HYDROXY CHALCONE] | inactive | 20
500 (≈ 1570 µM) | COc1cc(/C=C/C(=O)c2ccc(Cl)cc2)cc(OC)c1O | inactive | 19
500 (≈ 1600 µM) | COc1cc(C(=O)/C=C/c2ccc(C)cc2)cc(OC)c1OC | inactive | 0
500 (≈ 1990 µM) | CN(C)c1ccc(/C=C/C(=O)c2ccccc2)cc1 | inactive | 0
500 (≈ 1590 µM) | COc1cc(C(=O)/C=C/c2ccc(O)cc2)cc(OC)c1OC | inactive | 0
500 (≈ 1590 µM) | COc1cc(C(=O)/C=C/c2ccccc2O)cc(OC)c1OC | inactive | 0
500 (≈ 1460 µM) | COc1cc(C(=O)/C=C/c2ccc(N(C)C)cc2)cc(OC)c1OC | inactive | 0
